Like-named read-outs stand apart in the source and are kept apart here. Marks after values point to notes of the source that are not given here.
Tests used:
[1] = Western patients, cited from earlier work
[2] = cited from earlier work
[3] = Global population pharmacokinetic analysis of alisertib in cancer patients; format: in vivo, human; conditions: for half-life: human, plasma, oral
[4] = Exposure–safety logistic regression; format: in vivo, human
How it was run: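 Cancer patients (Western and Japan/East Asia) took oral test compound for 7 days in 21-day cycles, fasting from 2 h before to 1 h after dosing. Plasma levels were measured by LC/MS/MS. Per-patient time-averaged AUC per day covered dosing start to onset of worst-grade toxicity, from actual doses and individual CL/F from a two-compartment population PK model. Incidence (n = 591/593/594) was regressed logistically on log-transformed AUC.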

[5] = East Asian patients, b.i.d. dosing
[6] = 30 mg b.i.d., patients in East Asia
[7] = 50 mg b.i.d., patients in East Asia
[8] = 50 mg b.i.d., patients in the West

## COc1cc(Nc2ncc3c(n2)-c2ccc(Cl)cc2C(c2c(F)cccc2OC)=NC3)ccc1C(=O)O [alisertib]
[1]; b.i.d. for 7 days in a 21-day cycle
  maximum tolerated dose (MTD): 50 mg
[1]; postdose
  median Tmax: 2 to 3 h
[1]
  mean steady-state half-life following multiple dosing: 19 to 23 h
[2]; East Asian patients, 30 mg b.i.d., two of 30 patients
  patients who discontinued alisertib owing to treatment-emergent AEs: 6.7%
[2]; [5]
  half-life: 15 to 17 h
  median Tmax: 2 to 3 h
[2]; East Asian patients, b.i.d. for 7 days in 21-day cycles
  maximum tolerated dose (MTD): 30 mg
[2]; East Asian vs Western patients
  higher geometric mean steady-state systemic exposure in East Asian patients: approximately 70%
  mean CL/F in East Asian patients lower than in Western patients: approximately 40%
[3]; Asian patients in Asia, n = 59
  GM (CV) dose-normalized alisertib AUC(0–τ): 797 (45%) nM.h
[3]; Asian patients in the West, n = 8
  GM (CV) dose-normalized alisertib AUC(0–τ): 475 (43%) nM.h
[3]; Region East, All (Japanese, Korean, Chinese), n = 59
  geometric mean (%CV) dose-normalized alisertib AUC0–τ,ss: 797 (45) nM.h mg^–1
[3]; Region East, Chinese, n = 22
  geometric mean (%CV) dose-normalized alisertib AUC0–τ,ss: 752 (48) nM.h mg^–1
[3]; Region East, Japanese, n = 23
  geometric mean (%CV) dose-normalized alisertib AUC0–τ,ss: 799 (34) nM.h mg^–1
[3]; Region East, Korean, n = 13
  geometric mean (%CV) dose-normalized alisertib AUC0–τ,ss: 885 (53) nM.h mg^–1
[3]; Region West, All non-Asian races, n = 604
  geometric mean (%CV) dose-normalized alisertib AUC0–τ,ss: 482 (43) nM.h mg^–1
[3]; Region West, All, n = 612
  geometric mean (%CV) dose-normalized alisertib AUC0–τ,ss: 482 (43) nM.h mg^–1
[3]; Region West, Asian, n = 8
  geometric mean (%CV) dose-normalized alisertib AUC0–τ,ss: 475 (43) nM.h mg^–1
[3]; Region West, Black, n = 33
  geometric mean (%CV) dose-normalized alisertib AUC0–τ,ss: 462 (57) nM.h mg^–1
[3]; Region West, White, n = 556
  geometric mean (%CV) dose-normalized alisertib AUC0–τ,ss: 482 (43) nM.h mg^–1
[3]; final model
  BSAV1, effect of BSA on V1/F, pop value: 0.899
  CL/F, V1/F, V2/F and Q/F lower in the East Asian region: 34.1%
  KTR, transit compartment rate constant, pop value: 4.17 1 h^–1
  V1/F, apparent central volume, pop value: 54.3 L
  V2/F, apparent peripheral volume, pop value: 28.7 L
  net mean transit time for oral absorption: 0.96 h
[3]; final model (analysis data set n = 422)
  CL/F, apparent clearance, pop value: 4.11 l h^–1
[3]; final model, covariate effect of region on F
  higher bioavailability (F) in East Asian region compared with Western patients: 52%
[3]; final model, affected parameters multiplied by (1–0.341) for East Asian region
  RGNF, effect of region, pop value: −0.341 ^a
[3]; population alpha half-life, final model
  half-life: 1.71 h
[3]; population beta half-life, final model
  half-life: 15.1 h
[3]; non-Asian patients in the West, n = 604
  GM (CV) dose-normalized alisertib AUC(0–τ): 482 (43%) nM.h
[4]; [6]
  estimated population mean time-averaged AUC: 14.23 μM*h day^–1
  estimated probability of grade ≥2 diarrhoea: 12%
  estimated probability of grade ≥2 stomatitis: 6.5%
  estimated probability of grade ≥3 neutropenia: 37%
[4]; [7]
  estimated population mean time-averaged AUC: 23.72 μM*h day^–1
  estimated probability of grade ≥2 diarrhoea: 17%
  estimated probability of grade ≥2 stomatitis: 13%
  predicted probability of grade ≥3 neutropenia: 46%
[4]; [8]
  estimated population mean time-averaged AUC: 15.63 μM*h day^–1
  estimated probability of grade ≥2 diarrhoea: 13%
  estimated probability of grade ≥2 stomatitis: 7%
  predicted probability of grade ≥3 neutropenia: 39%
